KCNQ1 block – blocks the human KCNQ1 potassium channel; CHO-K1 KCNQ1, FluxOR thallium flux fluorescence; active compounds read high; B-score at 10 µM; 1.3% of 310,000 active; P51787;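 active = compounds whose thallium flux B-score, printed positive for inhibition, exceeds three library SD while starting fluorescence stays within three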;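 also: channel opened by potassium depolarization with thallium stimulus after 20 min compound exposure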
KCNQ1 act – potentiates or activates the human KCNQ1 potassium channel | P51787 | CHO-K1 KCNQ1, thallium flux FluxOR fluorescence; active compounds read high | B-score at 10 µM | 0.35% of 310,000 active | AID 2648;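 active = fluorescence ratio B-score, a plate-corrected score, at least three library SD, with initial intensity B-score within 5 SD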
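Schedule – 37 °C overnight plating, 90-min dark dye load, 20-min compound pretreatment · System – stable KCNQ1 CHO-K1 line · Probe or stimulus – thallium- and potassium-containing depolarizing buffer · Measured by – kinetic FluxOR fluorescence, 10 s baseline plus 110 s post-stimulus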
hERG rescue – hERG (human) protection from proarrhythmic block | 0.51% of 310,000 active | activation (rescue from dofetilide block), less the hit threshold, % at 10 µM | Q12809 | AID 1511 | CHO-hERG, FluxOR thallium flux, dofetilide IC70 present;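 active = activation above the mean of controls blocked by dofetilide plus 5 SD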;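 also: thallium influx through hERG after potassium depolarization seen as dye fluorescence rise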
Kir21 inh – inhibitors of mouse Kir2.1 inward-rectifier potassium channel; HEK293-Kir2.1, FluxOR thallium flux fluorescence; active compounds read low; 0.85% of 310,000 active; AID 1672; B-score at 10 µM;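 active = fluorescence ratio B-score at or below minus 3 SD of library scores, with starting-brightness B-score within 2 SD, cut at about -4.2 in these data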;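 also: channel flux triggered by added potassium and thallium sulfate stimulus; B-score of peak minus minimum fluorescence over baseline after thallium stimulus; more negative B-score means stronger Kir2.1 block with less thallium influx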
KCNK9 block – human KCNK9 channel inhibition. 1.2% of 310,000 active. Q9NPC2. HEK293 KCNK9, FluxOR thallium flux fluorescence; active compounds read low. AID 488922. B-score at 10 µM;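 active = ratio B-score over 3 SD below the library mean, with starting fluorescence within 5 SD of its mean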;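 also: negative B-score means less thallium flux so channel inhibition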
KCNK3 inh – human KCNK3 channel inhibition, primary screen; 0.84% of 340,000 active; B-score at 10 µM; CHO-KCNK3 thallium flux, FluxOR fluorescence; active compounds read low; O14649;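 active = B-score under library mean minus 4 SD, starting fluorescence ratio at most library mean plus 5 SD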;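 also: more negative B-score means stronger inhibition of thallium flux through KCNK3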
Target sequence (O14649 whole entry, looked up): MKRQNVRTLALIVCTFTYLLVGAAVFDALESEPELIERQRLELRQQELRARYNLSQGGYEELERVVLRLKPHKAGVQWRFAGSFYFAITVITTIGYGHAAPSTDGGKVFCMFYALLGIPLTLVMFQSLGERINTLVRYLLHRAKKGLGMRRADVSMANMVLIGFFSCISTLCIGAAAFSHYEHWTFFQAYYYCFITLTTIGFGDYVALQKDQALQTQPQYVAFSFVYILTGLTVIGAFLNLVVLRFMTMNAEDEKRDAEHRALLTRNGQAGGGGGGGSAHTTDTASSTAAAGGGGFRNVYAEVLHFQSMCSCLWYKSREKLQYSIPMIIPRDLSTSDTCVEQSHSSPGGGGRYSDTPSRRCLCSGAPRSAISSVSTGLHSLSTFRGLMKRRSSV
KCNK3 inh conf – human KCNK3 channel inhibition, confirmation assay. CHO-KCNK3 thallium flux, FluxOR fluorescence; 0% buffer, 100% carvedilol maximal block. AID 651638. ratio percent of control, % at 10 µM. shares compounds with KCNK3 inh. 99% of 2,400 active;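 active = ratio percent of control, averaged over triplicates, above buffer control mean plus 5 SD, cut at about 64% in these data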;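 also: ratio is the fluorescence rise from min to max over baseline after thallium stimulus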
KCNK3 noninduced – KCNK3 inhibitor counter-screen hit in non-induced cells; non-induced KCNK3 parental cells, FluxOR thallium flux; active compounds read low; thallium flux ratio (lower = more inhibition) at 10 µM; 40% of 2,400 active; shares compounds with KCNK3 inh;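 active = thallium flux ratio, averaged over three wells, more than 5 SD below the buffer control mean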;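 also: host cells are CHO cells without KCNK3 induction; ratio is peak minus trough fluorescence over baseline then normalized to buffer controls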
An asterisk follows results filed as active; i = inactive; x = no result given. A selection: hits, their analogues and other compounds. The true share with any hit is near 3.7%.

SMILES | KCNQ1 block | KCNQ1 act | hERG rescue | Kir21 inh | KCNK9 block | KCNK3 inh | KCNK3 inh conf | KCNK3 noninduced
CN(C(=O)c1ccoc1)c1ccc2ccccc2c1 | i | i | -8 | 2.2 | i | -10* | 55* | i
Cc1ccc(NC(=O)c2cc(C(C)(C)C)nn2Cc2ccccc2)cc1 | i | i | -17 | 0.48 | i | -16* | 148* | i
COc1ccc(CNC(=O)COC(=O)c2ccc(F)c(S(=O)(=O)N3CCCCC3)c2)cc1OC | i | i | -15 | -1.4 | i | i | x | x
COc1ccccc1N(CC(=O)N/N=C(\C)c1ccc(F)cc1)S(=O)(=O)c1ccccc1 | x | x | x | x | x | i | x | x
O=C(c1ccccc1)C1CCN(c2ncccc2[N+](=O)[O-])CC1 | i | i | -10 | -0.91 | i | -8.8* | 85* | i
CCc1ccc(/C=C2/C(=O)N(c3ccccc3)C(=S)N2CC(=O)OC)s1 | i | i | -4 | -0.45 | i | i | x | x
Cc1ccc2c(c1)C(=O)CC(c1ccc3c(c1)OCCO3)O2 (stereo not drawn) | i | i | -4 | 0.75 | i | i | x | x
Cc1ccc(CN2CCN(/N=C/c3ccc(Cl)c([N+](=O)[O-])c3)CC2)cc1 | i | i | -1 | 2.6 | i | -8.7* | 121* | i
Cc1ccc2nc(N/N=C\c3ccc([N+](=O)[O-])o3)nc(-c3ccccc3)c2c1 | 7* | i | -20 | -0.12 | -6.9* | -11* | 147* | 0.087*
CN(CC(=O)NCCc1ccccc1)CC(=O)Nc1cccc(F)c1 | x | x | x | x | x | i | x | x
CCOC(=O)c1c(NC(=O)c2cccs2)sc(C)c1CC | i | i | -1 | -1.1 | -7.5* | -9.8* | 119* | i
COc1ccc(S(=O)(=O)N(C)c2ccc(C(=O)NCc3ccccn3)cc2)cc1OC | i | i | -9 | -0.47 | i | i | x | x
C/C(=N\Nc1ccc([N+](=O)[O-])cc1[N+](=O)[O-])C(C)C(C)C (stereo not drawn) | 8* | i | -8 | -0.41 | i | -9.2* | 93* | 0.14*
Cc1ccc(Br)cc1S(=O)(=O)N1CCN(c2ccccc2)CC1 | i | i | -10 | 1.2 | i | -11* | 102* | 0.15*
Cc1cc(C)c2sc(N(CCN(C)C)C(=O)c3c(F)cccc3F)nc2c1 | i | i | -11 | 1.9 | i | -9.1* | 116* | i
CCn1c2ccccc2c2cc(NC(=O)c3cc(C)on3)ccc21 | i | i | -8 | 0.14 | i | -10* | 123* | 0.16*
COc1cc(OC)c(OC)cc1/C=C1\CC(C)C/C(=C\c2cc(OC)c(OC)cc2OC)C1=O (stereo not drawn) | 8* | i | -7 | -0.8 | i | -14* | 154* | 0.066*
CC(C)Oc1ccc(CCC(=O)N/N=C/c2ccc3c(c2)OCO3)cc1 | i | i | -6 | 1.5 | i | i | x | x
Cn1c(=O)n(CCCO)c(=O)c2c1nc1n2CCCN1Cc1ccccc1 | i | i | -6 | 0.22 | i | i | x | x
Cc1cccc(C(=O)OCC(=O)Nc2ccccc2C(=O)NC2CC2)c1 | x | x | x | x | x | i | x | x
COc1ccc([N+](=O)[O-])cc1-c1[nH]c(-c2ccc(C(=O)O)cc2)nc1-c1ccccc1 | i | i | -8 | -0.35 | i | i | x | x
CCOC(=O)c1cccc(N2CC3CNC(=O)C2(C(=O)OC)N3C)c1 (stereo not drawn) | x | x | x | x | x | i | x | x
O=c1[nH]c2ccccc2c(O)c1-c1ccccc1 | i | i | -10 | -0.5 | i | i | x | x
Cc1ccccc1CC(=O)c1ccc(O)c(C)c1O | i | i | -12 | -0.64 | i | -13* | 115* | 0.15*

From PubChem
